These results are taken from ChEMBL document CHEMBL1147632, “2-(N-acyl) and 2-N-acyl-N(6)-substituted analogues of adenosine and their affinity at the human adenosine receptors” (Bioorg Med Chem Lett, 2004).

One assay has as its target T1, Adenosine receptor A1 (Homo sapiens, UniProt P30542).
T1 sequence (P30542 whole entry): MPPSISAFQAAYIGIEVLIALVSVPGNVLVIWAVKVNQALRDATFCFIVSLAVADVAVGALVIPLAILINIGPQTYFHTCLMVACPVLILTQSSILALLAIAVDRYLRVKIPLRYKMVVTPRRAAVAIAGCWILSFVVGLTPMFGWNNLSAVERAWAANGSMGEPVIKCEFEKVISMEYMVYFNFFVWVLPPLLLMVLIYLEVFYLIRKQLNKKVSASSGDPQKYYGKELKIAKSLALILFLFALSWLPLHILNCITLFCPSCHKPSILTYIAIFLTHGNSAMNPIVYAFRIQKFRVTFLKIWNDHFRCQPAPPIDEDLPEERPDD
The assay can be described thus: Displacement of [3H]CCPA from human adenosine A1 receptor expressed in CHO cells. Type of assay: cell-based. (Loss of bound radioactivity is the signal in a displacement assay; it reports binding, not function.)

A further assay deals with Adenosine receptor A2a (Homo sapiens, UniProt P29274). Kind of assay: Displacement of [3H]NECA from human adenosine A2A receptor in stably transfected CHO cells. Type of assay: cell-based. The method, boiled down: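 Radioligand displacement of specific [³H]NECA binding to human recombinant A2A receptor stably expressed in CHO cells; affinity given as Ki (nM).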
In assay [1] the target is Adenosine receptors; A1 & A2a (Homo sapiens) (UniProt P30542+P29274). Kind of assay: Ratio of binding affinity for adenosine A2A receptor to adenosine A1 receptor. Type of assay: protein assay.
The next assay concerns the target T2, Adenosine receptor A3 (Homo sapiens, UniProt P0DMS8).
T2 sequence (P0DMS8 whole entry): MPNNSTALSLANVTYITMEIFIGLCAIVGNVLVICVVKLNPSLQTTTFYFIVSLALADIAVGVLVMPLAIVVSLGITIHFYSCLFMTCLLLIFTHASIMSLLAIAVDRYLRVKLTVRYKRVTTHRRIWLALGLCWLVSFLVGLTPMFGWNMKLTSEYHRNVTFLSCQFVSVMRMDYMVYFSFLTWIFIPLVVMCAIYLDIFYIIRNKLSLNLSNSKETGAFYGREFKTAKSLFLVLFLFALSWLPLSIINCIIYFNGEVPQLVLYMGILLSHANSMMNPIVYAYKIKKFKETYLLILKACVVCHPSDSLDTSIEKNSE
Kind of assay: Displacement of [3H]NECA from human adenosine A3 receptor in stably transfected HEK cells. It is filed as cell-based, HEK293. The method, boiled down: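 Competition for specific [³H]NECA binding at human recombinant A3 receptor stably transfected into HEK cells; Ki reported in nM.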

For assay [2], the target named is T3, Adenosine receptor A2b (Homo sapiens) (UniProt P29275).
T3 sequence (whole entry): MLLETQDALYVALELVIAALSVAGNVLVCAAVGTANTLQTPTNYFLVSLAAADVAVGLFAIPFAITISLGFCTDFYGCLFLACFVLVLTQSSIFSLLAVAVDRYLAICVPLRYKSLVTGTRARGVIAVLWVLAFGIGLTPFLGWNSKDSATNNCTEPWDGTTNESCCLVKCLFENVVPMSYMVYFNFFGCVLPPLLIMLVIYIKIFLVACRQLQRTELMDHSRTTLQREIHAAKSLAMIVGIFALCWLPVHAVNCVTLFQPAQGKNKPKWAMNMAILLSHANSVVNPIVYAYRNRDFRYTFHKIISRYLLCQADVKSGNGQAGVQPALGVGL
The assay can be described thus: Potency NECA-induced signal mediated by human A2B receptor in CHO cells at 100 uM. Type of assay: cell-based. In a few lines: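 Adenylyl cyclase activation measured in membranes from CHO cells stably transfected with human A2B receptor; test compounds at […], response expressed as percent of maximal NECA signal.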

Assay [3] concerns the target Adenosine receptors; A1 & A3 (Homo sapiens) (UniProt P30542+P0DMS8). Kind of assay: Ratio of binding affinity for adenosine A3 receptor to adenosine A1 receptor. Type of assay: protein assay.

Adenosine receptor A2a, sequence (P29274 whole entry): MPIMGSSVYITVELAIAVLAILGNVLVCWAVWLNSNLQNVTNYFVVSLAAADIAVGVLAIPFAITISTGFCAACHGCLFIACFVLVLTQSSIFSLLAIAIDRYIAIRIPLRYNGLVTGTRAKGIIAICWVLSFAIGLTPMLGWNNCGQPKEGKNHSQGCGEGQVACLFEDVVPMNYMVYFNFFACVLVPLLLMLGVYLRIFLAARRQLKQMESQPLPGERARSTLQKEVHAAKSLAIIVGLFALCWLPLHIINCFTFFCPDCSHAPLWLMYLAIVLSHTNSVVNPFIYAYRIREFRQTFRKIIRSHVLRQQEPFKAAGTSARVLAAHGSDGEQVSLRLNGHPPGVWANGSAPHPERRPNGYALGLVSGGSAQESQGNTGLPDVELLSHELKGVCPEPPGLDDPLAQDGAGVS
Adenosine receptors; A1 & A2a (Homo sapiens), sequence (P29274 whole entry, looked up, one chain of several): as the sequence (P29274 whole entry) above

By Ki is commonly meant a measure of affinity in units of concentration, obtained from inhibition or displacement. A higher Ki goes with a looser hold on the target. Turning to `Nc1nc(NC(=O)CCCC2CCCCC2)nc2c1ncn2[C@@H]1O[C@H](CO)[C@@H](O)[C@H]1O`, the values for the Ki at Adenosine receptor A1, on Adenosine receptor A2a and at Adenosine receptor A3 were 733 nM, 1940 nM and 1060 nM, respectively. Moreover, the results for the Ratio in assay [1] and in assay [3] were 3 and 1.4, respectively. This compound gave a Potency in assay [2] of under 20%.

As for `Nc1nc(NC(=O)/C=C/c2ccccc2)nc2c1ncn2[C@@H]1O[C@H](CO)[C@@H](O)[C@H]1O`, the Ki at Adenosine receptor A1 came to 70.7 nM; on Adenosine receptor A2a it was 4100 nM; at Adenosine receptor A3, 900 nM. In addition, the Ratio came to 58 in assay [1] and 13 in assay [3]. In assay [2], this compound displayed a Potency of under 20%.

Turning to `OC[C@H]1O[C@@H](n2cnc3c(NC4CCCC4)nc(Cl)nc32)[C@H](O)[C@@H]1O`, in assay [2], the Potency is under 20%.

For the compound `Nc1nc(NC(=O)C2CCCCC2)nc2c1ncn2[C@@H]1O[C@H](CO)[C@@H](O)[C@H]1O`, the Ki at Adenosine receptor A1 turned out to be 1620 nM; on Adenosine receptor A2a it was 1780 nM; on Adenosine receptor A3, 2760 nM. Besides, the results for the Ratio in assay [1] and in assay [3] were 1.1 and 1.7, respectively. The Potency in assay [2] was under 20%.

With `O=C(CCc1ccccc1)Nc1nc(NC2CCCC2)c2ncn([C@@H]3O[C@H](CO)[C@@H](O)[C@H]3O)c2n1`, the Ki at Adenosine receptor A1 turned out to be 20.7 nM; at Adenosine receptor A2a, 5660 nM; at Adenosine receptor A3, 1250 nM. Moreover, the Ratio in assay [1] turned out to be 273; in assay [3] it was 60. In assay [2], this compound returned a Potency of under 20%.

Regarding `Nc1nc(NC(=O)CCc2ccccc2)nc2c1ncn2[C@@H]1O[C@H](CO)[C@@H](O)[C@H]1O`, the Ki at Adenosine receptor A1 was 432 nM; at Adenosine receptor A2a, 4570 nM; on Adenosine receptor A3, 2710 nM. The Ratio in assay [1] was 11; in assay [3], 6. In assay [2], this compound gave a Potency of under 20%.

As for `O=C(CCC1CCCC1)Nc1nc(NC2CCCC2)c2ncn([C@@H]3O[C@H](CO)[C@@H](O)[C@H]3O)c2n1`, the Ki at Adenosine receptor A1 amounted to 31.8 nM; at Adenosine receptor A2a, 2180 nM; at Adenosine receptor A3, 1410 nM. For the same compound, the Ratio in assay [1] came out at 69; in assay [3] it was 44. Moreover, the Potency in assay [2] is under 20%.

Turning to `Nc1nc(NC(=O)CC2CCCCC2)nc2c1ncn2[C@@H]1O[C@H](CO)[C@@H](O)[C@H]1O`, the Ki turned out to be 342 nM on Adenosine receptor A1, 2410 nM at Adenosine receptor A2a and 1230 nM on Adenosine receptor A3. In addition, the Ratio in assay [1] is 7; in assay [3] it was 4. The Potency in assay [2] is under 20%.

On to `CCNC(=O)[C@H]1O[C@@H](n2cnc3c(N)nc(NC(=O)CCC4CCCC4)nc32)[C@H](O)[C@@H]1O`, for which the Ki on Adenosine receptor A1 worked out at 5450 nM; at Adenosine receptor A2a, 10800 nM; at Adenosine receptor A3 it was 1010 nM. Besides, the values for the Ratio in assay [1] and in assay [3] were 2 and 0.2, respectively. Moreover, the Potency in assay [2] was under 20%.

Turning to `Nc1nc(NC(=O)CCC2CCCC2)nc2c1ncn2[C@@H]1O[C@H](CO)[C@@H](O)[C@H]1O`, the Ki at Adenosine receptor A1 was determined as 252 nM; on Adenosine receptor A2a, 2000 nM; at Adenosine receptor A3, 1040 nM. Further, the Ratio amounted to 8 in assay [1] and 4 in assay [3]. Also, the Potency in assay [2] is under 20%.

On to `CCNc1nc(NC(=O)CC2CCCCC2)nc2c1ncn2[C@@H]1O[C@H](CO)[C@@H](O)[C@H]1O`, for which the Ki at Adenosine receptor A1 is 207 nM; at Adenosine receptor A2a, 7750 nM; on Adenosine receptor A3, 181 nM. In addition, the Ratio was found to be 37 in assay [1] and 0.9 in assay [3]. Also, the Potency in assay [2] is under 20%.
